Our source for the Activity and inhibition values is ChEMBL document CHEMBL4000209, “Chemical synthesis and biological evaluation of ω-hydroxy polyunsaturated fatty acids” (Bioorg Med Chem Lett, 2017).

Data set [1] deals with Transient receptor potential cation channel subfamily V member 1 (Mus musculus) (UniProt Q704Y3). Nature of the data set: Agonist activity at recombinant mouse TRPV1 expressed in HEK293 cells assessed as increase in calcium influx at 10 uM measured for 380 sec by Fluo-4 dye based FLIPR assay. The format is cell-based. In outline:
(§1)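 mTRPV1-transfected HEK293 cells; Ca2+ influx followed over time and quantified as area under the curve; capsaicin as positive control. Experiments repeated twice, each in triplicate.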

The subject of data set [2] is Rattus norvegicus. Nature of the data set: Induction of mechanical allodynia in Sprague-Dawley rat assessed as decrease in withdrawal threshold at 1 ug administered as intraplantar injection measured up to 150 mins post dose by Von Frey assay. Also on record: scale not given: the % may be the effect or the level left. Particulars: in vivo, other, 2.5 h. The method, boiled down: (§2)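 Naive male Sprague Dawley rats, n = 6; methyl esters given by intraplantar injection in 1:9 EtOH/saline. Mechanical withdrawal thresholds measured with an electronic von Frey aesthesiometer over a time course, ipsilateral and contralateral paws. Data analysed by two-way ANOVA with Holm-Sidak post hoc test.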

Data set [3] deals with T1, Prostaglandin G/H synthase 1 (Ovis aries) (UniProt P05979).
T1 sequence (whole entry): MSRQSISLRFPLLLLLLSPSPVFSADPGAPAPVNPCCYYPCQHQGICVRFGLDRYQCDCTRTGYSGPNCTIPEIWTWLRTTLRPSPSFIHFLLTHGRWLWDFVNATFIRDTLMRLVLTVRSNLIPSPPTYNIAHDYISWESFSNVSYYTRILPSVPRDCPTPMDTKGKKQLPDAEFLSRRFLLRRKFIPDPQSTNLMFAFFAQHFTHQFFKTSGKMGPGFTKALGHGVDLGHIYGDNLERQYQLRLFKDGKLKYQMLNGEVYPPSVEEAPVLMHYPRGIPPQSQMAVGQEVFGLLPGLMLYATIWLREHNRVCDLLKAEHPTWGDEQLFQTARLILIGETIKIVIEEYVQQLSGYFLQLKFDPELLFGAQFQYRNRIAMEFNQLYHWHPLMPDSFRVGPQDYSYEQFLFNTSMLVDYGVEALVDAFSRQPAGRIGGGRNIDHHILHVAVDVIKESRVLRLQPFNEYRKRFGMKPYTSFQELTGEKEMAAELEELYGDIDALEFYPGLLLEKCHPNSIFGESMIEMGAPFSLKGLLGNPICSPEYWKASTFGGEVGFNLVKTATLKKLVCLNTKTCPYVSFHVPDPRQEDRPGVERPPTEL
Put plainly: Inhibition of ovine COX1 at 100 uM using arachidonic acid as substrate after 2 mins by fluorometric substrate-based fluorescence assay relative to control.

Data set [4] deals with T2, Prostaglandin G/H synthase 2 (Homo sapiens) (UniProt P35354).
T2 sequence (whole entry): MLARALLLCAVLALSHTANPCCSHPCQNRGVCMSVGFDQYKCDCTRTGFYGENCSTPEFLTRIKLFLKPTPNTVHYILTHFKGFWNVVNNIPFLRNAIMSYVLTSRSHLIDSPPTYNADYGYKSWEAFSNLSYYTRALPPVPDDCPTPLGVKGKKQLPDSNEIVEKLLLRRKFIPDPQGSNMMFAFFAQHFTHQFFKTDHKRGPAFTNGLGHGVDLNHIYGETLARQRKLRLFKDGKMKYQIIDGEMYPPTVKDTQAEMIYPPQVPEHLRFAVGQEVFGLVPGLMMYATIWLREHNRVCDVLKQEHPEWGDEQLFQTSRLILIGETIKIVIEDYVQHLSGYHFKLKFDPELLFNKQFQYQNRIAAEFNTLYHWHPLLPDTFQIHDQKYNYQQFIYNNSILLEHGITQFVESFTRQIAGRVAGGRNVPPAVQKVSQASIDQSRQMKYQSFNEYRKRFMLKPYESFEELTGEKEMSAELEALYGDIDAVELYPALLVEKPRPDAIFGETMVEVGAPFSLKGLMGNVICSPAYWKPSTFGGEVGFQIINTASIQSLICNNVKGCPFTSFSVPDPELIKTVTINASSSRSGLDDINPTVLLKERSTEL
As to conditions: at 100 µM.

Data set [5] concerns Rattus norvegicus. Put plainly: Induction of mechanical allodynia in Sprague-Dawley rat assessed as decrease in withdrawal threshold at 100 ng administered as intraplantar injection by Von Frey assay relative to control. Details: scale not given: the % may be the effect or the level left. Particulars: in vivo, other. The method, boiled down: as §2
Data set [6] deals with Transient receptor potential cation channel subfamily V member 1 (Mus musculus) (UniProt Q704Y3). Nature of the data set: Agonist activity at recombinant mouse TRPV1 expressed in HEK293 cells assessed as increase in calcium influx up to 10 uM measured for 380 sec by Fluo-4 dye based FLIPR assay. Type of data set: cell-based. In outline:
as §1

Data set [7] relates to Rattus norvegicus. Put plainly: Induction of mechanical allodynia in Sprague-Dawley rat assessed as decrease in contralateral hind paw withdrawal threshold at 3 ug administered as intraplantar injection measured up to 150 mins post dose by Von Frey assay. As to conditions: in vivo, other, 2.5 h. The method, boiled down: as §2
The test system of data set [8] is Rattus norvegicus. Put plainly: Induction of mechanical allodynia in Sprague-Dawley rat assessed as decrease in ipsilateral hind paw withdrawal threshold administered as intraplantar injection measured up to 150 mins post dose by Von Frey assay. Particulars: in vivo, other, 2.5 h. The method, boiled down: as §2

For orientation: inhibition means the percentage by which the read-out fell short of the control.

Each structure is given as a SMILES string. The source made the active and inactive calls.

Chain of Transient receptor potential cation channel subfamily V member 1 (Mus musculus) (Q704Y3 whole entry): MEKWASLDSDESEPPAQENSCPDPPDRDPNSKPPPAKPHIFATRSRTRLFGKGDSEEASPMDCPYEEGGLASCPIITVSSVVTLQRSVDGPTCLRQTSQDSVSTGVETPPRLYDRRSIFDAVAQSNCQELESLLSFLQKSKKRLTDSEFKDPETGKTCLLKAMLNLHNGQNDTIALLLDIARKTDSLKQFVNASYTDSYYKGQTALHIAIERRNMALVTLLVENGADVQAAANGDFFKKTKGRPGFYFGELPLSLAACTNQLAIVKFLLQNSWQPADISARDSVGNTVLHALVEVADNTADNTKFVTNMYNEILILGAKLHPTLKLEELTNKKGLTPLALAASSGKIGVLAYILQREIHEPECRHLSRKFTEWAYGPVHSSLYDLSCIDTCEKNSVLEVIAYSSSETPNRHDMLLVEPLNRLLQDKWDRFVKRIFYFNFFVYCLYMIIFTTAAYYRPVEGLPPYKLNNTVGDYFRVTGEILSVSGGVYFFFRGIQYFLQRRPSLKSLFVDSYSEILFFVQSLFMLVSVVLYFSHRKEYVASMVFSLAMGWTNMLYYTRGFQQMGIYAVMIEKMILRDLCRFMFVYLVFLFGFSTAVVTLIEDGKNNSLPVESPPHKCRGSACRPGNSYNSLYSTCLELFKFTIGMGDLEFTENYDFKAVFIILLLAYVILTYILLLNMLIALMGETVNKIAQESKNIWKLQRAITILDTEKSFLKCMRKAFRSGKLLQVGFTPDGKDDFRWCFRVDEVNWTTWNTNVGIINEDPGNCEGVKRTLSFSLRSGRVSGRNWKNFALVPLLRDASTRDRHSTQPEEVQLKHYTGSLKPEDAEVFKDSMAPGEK

Turning to `O=C(O)CCC/C=C\C/C=C\C/C=C\C/C=C\C/C=C\CCO`, the outcome in data set [1] was Active. The Activity result in the data set with Rattus norvegicus [2] is recorded as “Non-Toxic”. Moreover, the inhibition in data set [3] turned out to be 37.1%; in data set [4], 0%.

On to `CCCCC[C@H](O)/C=C/[C@H]1[C@H](O)CC(=O)[C@@H]1C/C=C\CCCC(=O)O` [DINOPROSTONE], for which the Activity in the data set with Rattus norvegicus [5] worked out at 60%.

Take `O=C(O)CC/C=C\C/C=C\C/C=C\C/C=C\C/C=C\C/C=C\CCO`: in data set [1], the outcome was Active. The Activity result in the data set on Rattus norvegicus [2] is listed as “Non-Toxic”. Moreover, the inhibition in data set [3] amounted to 38.1%; in data set [4], 1%.

Consider `O=C(O)CCC/C=C\C/C=C\C/C=C\C/C=C\CCCCCO`, for which the outcome in data set [6] was inactive. The Activity result in the data set with Rattus norvegicus [7] is reported as “Non-Toxic”; with Rattus norvegicus [2] it was 30%; with Rattus norvegicus [8], “Dose-dependent effect”. In addition, the figures for the inhibition in data set [3] and in data set [4] were 27.5% and 0%, respectively.
